Data as given in ChEMBL document CHEMBL4732111, “A greener protocol for the synthesis of phosphorochalcogenoates: Antioxidant and free radical scavenging activities” (Eur J Med Chem, 2021).

What was measured:
[1] = Stability of compound in TsOH measured after 24 hrs; format: physicochemical
[2] = Stability of compound exposed to blue LED light using DCM as solvent measured after 24 hrs; format: physicochemical
[3] = Stability of compound exposed to blue LED light using EtOH as solvent measured after 24 hrs; format: physicochemical
[4] = Stability of compound exposed to blue LED light using DMSO as solvent measured after 24 hrs; format: physicochemical
[5] = Stability of compound in Na2CO3 measured after 24 hrs; format: physicochemical
[6] = Antioxidant activity assessed as ABTS radical scavenging activity at 500 uM relative to control; format: functional
Summary of the method: (§1)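 Compounds at 10–500 µM mixed with ABTS•+ solution; scavenging read as fall in absorbance at 734 nm, expressed as percent scavenging relative to vehicle. Trolox 10 µM as positive control. Mean ± SEM, n = 3; one-way ANOVA with Tukey.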

Brain [7] = assay: Antioxidant activity in Swiss mouse brain cerebral tissue assessed as inhibition of SNP-induced lipid peroxidation by measuring TBARS level at 50 uM incubated for 1 hr relative to control; format: functional, tissue-based; parameters: scale not given: the % may be the effect or the level left
Summary of the method: (§2)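 Whole brain of male adult Swiss mice homogenized in cold 50 mM Tris-HCl pH 7.4 (1/5 w/v) and spun 2400 g, 10 min, 4 °C; supernatant S1 used. Peroxidation induced with sodium nitroprusside in the presence of compound. Then SDS 8.1%, TBA 0.8% and acetic acid/HCl pH 3.4 added, heated 95 °C for 2 h; MDA measured as marker. Trolox 10 µM as positive control. n = 3; one-way ANOVA with Tukey versus induced.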

[8] = Ex vivo antioxidant activity in Swiss mouse assessed as inhibition of canola oil-induced lipid peroxidation in brain by measuring TBARS level at 10 mg/kg, ig measured after 30 mins (reference value: 91.91 +/- 9.38 /g); format: functional; conditions: 0.5 h
[9] = Ex vivo antioxidant activity in Swiss mouse assessed as inhibition of canola oil-induced lipid peroxidation in kidney by measuring TBARS level at 10 mg/kg, ig measured after 30 mins (reference value: 438.20 +/- 27.59 /g); format: functional; conditions: 0.5 h
[10] = Toxicity in Swiss mouse assessed as change in plasma creatinine level at 10 mg/kg, ig measured after 30 mins (reference value: 1.77 +/- 0.05 mg/dl); format: organism-based; conditions: in vivo, po, 0.5 h
Summary of the method: (§3)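 Swiss mice dosed intragastrically at 10 mg/kg (control canola oil 10 mL/kg). After 30 min, blood taken by heart puncture into heparin under light isoflurane anesthesia. Plasma obtained at 200 g for 10 min, hemolyzed samples discarded. ALT, AST, urea and creatinine measured with commercial kits. 5–6 mice per group; Student's t-test.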

[11] = Antioxidant activity assessed as ferric ion reducing activity by measuring absorbance at 10 uM measured after 40 mins by FRAP assay (reference value: 0.11 +/- 0.02); format: functional
Summary of the method: (§4)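 Compounds at 10–500 µM mixed with FRAP reagent (FeCl3, triazine and sodium acetate buffer pH 3.2; 10:1:1). Incubated 40 min at 37 °C in the dark; absorbance reported. Vehicle and Trolox 10 µM as controls. Mean ± SEM, n = 3; one-way ANOVA with Tukey versus vehicle.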

[12] = Toxicity in Swiss mouse assessed as change in plasma urea level at 10 mg/kg, ig measured after 30 mins (reference value: 90.31 +/- 0.74 mg/dl); format: organism-based; conditions: in vivo, po, 0.5 h; summary of the method: as §3
Brain [13] = assay: Antioxidant activity in Swiss mouse brain cerebral tissue assessed as inhibition of sodium azide-induced reactive species production by measuring fluorescence unit at 10 uM by DCHF-DA dye based spectrofluorimetric method (reference value: 139 +/- 26.8 U); format: functional
[14] = Antioxidant activity assessed as DPPH radical scavenging activity at 500 uM incubated for 30 mins under dark condition relative to control; format: functional
Summary of the method: (§5)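 Compounds at 10–500 µM mixed with ethanolic DPPH solution. Incubated 30 min at 30 °C in the dark, then absorbance read at 517 nm. Scavenging expressed as percent relative to vehicle; Trolox 10 µM as positive control. Mean ± SEM, n = 3; one-way ANOVA with Tukey.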

[15] = Antioxidant activity assessed as DPPH radical scavenging activity at 50 uM incubated for 30 mins under dark condition relative to control; format: functional; summary of the method: as §5
[16] = Ex vivo antioxidant activity in Swiss mouse assessed as inhibition of canola oil-induced glutathione peroxidase activity in brain by measuring oxidation of NADPH at 10 mg/kg, ig measured after 30 mins by spectrophotometric method (reference value: 12.8 +/- 2.28 nmol/g); format: functional; conditions: 0.5 h
Summary of the method: (§6)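 Swiss mice dosed orally at 10 mg/kg (vehicle canola oil); brain S1 prepared 30 min later. SOD measured as inhibition of epinephrine autoxidation in Na2CO3 50 mM pH 10.3 at 480 nm, one unit = 50% inhibition at 26 °C. GPx measured as NADPH decay coupled to glutathione reductase with H2O2 and GSH. Mean ± SEM, 6 mice per group; Student's t-test.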

Brain [17] = assay: Antioxidant activity in Swiss mouse brain cerebral tissue assessed as inhibition of sodium azide-induced reactive species production by measuring fluorescence unit at 100 uM by DCHF-DA dye based spectrofluorimetric method (reference value: 139 +/- 26.8 U); format: functional
[18] = Ex vivo antioxidant activity in Swiss mouse assessed as inhibition of canola oil-induced lipid peroxidation in liver by measuring TBARS level at 10 mg/kg, ig measured after 30 mins (reference value: 271.5 +/- 43.88 /g); format: functional; conditions: 0.5 h
[19] = Toxicity in Swiss mouse assessed as change in plasma AST level at 10 mg/kg, ig measured after 30 mins (reference value: 148 +/- 8.08 […]); format: organism-based; conditions: in vivo, po, 0.5 h; summary of the method: as §3
[20] = Antioxidant activity assessed as ferric ion reducing activity by measuring absorbance at 50 uM measured after 40 mins by FRAP assay (reference value: 0.11 +/- 0.02); format: functional; summary of the method: as §4
[21] = Antioxidant activity assessed as ABTS radical scavenging activity at 10 uM relative to control; format: functional; summary of the method: as §1
Brain [22] = assay: Antioxidant activity in Swiss mouse brain cerebral tissue assessed as inhibition of SNP-induced lipid peroxidation by measuring TBARS level at 10 uM incubated for 1 hr relative to control; format: functional, tissue-based; parameters: scale not given: the % may be the effect or the level left; summary of the method: as §2
[23] = Antioxidant activity assessed as ABTS radical scavenging activity at 50 uM relative to control; format: functional; summary of the method: as §1
[24] = Antioxidant activity assessed as ferric ion reducing activity by measuring absorbance at 500 uM measured after 40 mins by FRAP assay (reference value: 0.11 +/- 0.02); format: functional; summary of the method: as §4
[25] = Antioxidant activity assessed as DPPH radical scavenging activity at 100 uM incubated for 30 mins under dark condition relative to control; format: functional; summary of the method: as §5
[26] = Antioxidant activity assessed as ABTS radical scavenging activity at 100 uM relative to control; format: functional; summary of the method: as §1
Brain [27] = assay: Antioxidant activity in Swiss mouse brain cerebral tissue assessed as inhibition of sodium azide-induced reactive species production by measuring fluorescence unit at 50 uM by DCHF-DA dye based spectrofluorimetric method (reference value: 139 +/- 26.8 U); format: functional
[28] = Ex vivo antioxidant activity in Swiss mouse assessed as inhibition of canola oil-induced superoxide dismutase activity in brain by measuring SOD activity at 10 mg/kg, ig measured after 30 mins by spectrophotometric method (reference value: 25.44 +/- 4.12 U/min); format: functional; conditions: 0.5 h; summary of the method: as §6
[29] = Toxicity in Swiss mouse assessed as change in plasma ALT level at 10 mg/kg, ig measured after 30 mins (reference value: 110.90 +/- 12.4 IU/L); format: organism-based; conditions: in vivo, po, 0.5 h; summary of the method: as §3
[30] = Antioxidant activity assessed as DPPH radical scavenging activity at 10 uM incubated for 30 mins under dark condition relative to control; format: functional; summary of the method: as §5
[31] = Antioxidant activity assessed as ferric ion reducing activity by measuring absorbance at 100 uM measured after 40 mins by FRAP assay (reference value: 0.11 +/- 0.02); format: functional; summary of the method: as §4
Brain [32] = assay: Antioxidant activity in Swiss mouse brain cerebral tissue assessed as inhibition of SNP-induced lipid peroxidation by measuring TBARS level at 100 uM incubated for 1 hr relative to control; format: functional, tissue-based; parameters: scale not given: the % may be the effect or the level left; summary of the method: as §2
Brain [33] = assay: Antioxidant activity in Swiss mouse brain cerebral tissue assessed as inhibition of SNP-induced lipid peroxidation by measuring TBARS level at 500 uM incubated for 1 hr relative to control; format: functional, tissue-based; parameters: scale not given: the % may be the effect or the level left; summary of the method: as §2
Brain [34] = assay: Antioxidant activity in Swiss mouse brain cerebral tissue assessed as inhibition of sodium azide-induced reactive species production by measuring fluorescence unit at 500 uM by DCHF-DA dye based spectrofluorimetric method (reference value: 139 +/- 26.8 U); format: functional
[35] = Drug metabolism in TsOH assessed as tetraethyl diphosphate formation measured after 2 hrs by 31P-[1H] NMR spectroscopy
[36] = Stability of compound exposed to blue LED light using DCM as solvent assessed as parent compound remaining measured after 2 hrs by 31P-[1H] NMR spectroscopy; format: physicochemical; conditions: DCM solution exposed to blue LED light, read-out: Stabilty

SMILES | Activity [8] [g⁻¹] | Activity [9] [g⁻¹] | Activity [10] [mg/dL] | Activity [11] | Activity [12] [mg/dL] | Activity (Brain [13]) [U] | Activity [14] [%] | Activity [15] [%] | Activity [16] [nmol/g] | Activity [18] [g⁻¹] | Activity [19] [IU/L] | Activity [20] | Activity [21] [%] | Activity (Brain [22]) [%] | Activity [23] [%] | Activity [24] | Activity [25] [%] | Activity [28] [U/min] | Activity [29] [IU/L] | Activity [30] [%] | other results
CCOP(=O)(OCC)[Se]c1ccccc1 | – | – | – | – | – | – | – | – | – | – | – | – | – | – | – | – | – | – | – | – | Stabilty [1]: Stable; Stabilty [2]: Stable; Stabilty [3]: Stable; Stabilty [4]: Stable; Stabilty [5]: Stable
CCCCOP(=O)(OCCCC)[Se]c1ccccc1 | 87.71 | 371 | 1.75 | 0.11 | 105 | 98.3 | 7.38 | 18.4 | 5.5 | 249.4 | 159.3 | 0.15 | 1.92 | 79.3 | 8.76 | 0.3 | 12.2 | 23.85 | 140 | 6.14 | Activity [6]: 2.34%; Activity (Brain [7]): 83.8%; Activity (Brain [17]): 61.4 U; Activity [26]: 3.84%; Activity (Brain [27]): 76.1 U; Activity [31]: 0.15; Activity (Brain [32]): 90.4%; Activity (Brain [33]): 57%
COP(=O)(OC)[Se]c1ccccc1 | 87.34 | 676.6 | 1.78 | 0.11 | 80.3 | 71.5 | 21.9 | 7.83 | 7.18 | 326 | 151.2 | 0.12 | 5.02 | 84.7 | 10.3 | 0.16 | 4.68 | 25.94 | 117.4 | 5.53 | Activity (Brain [7]): 80.6%; Activity [31]: 0.12; Activity (Brain [32]): 85.9%; Activity (Brain [33]): 79.8%
Cc1c(C)c2c(c(C)c1O)CCC(C)(C(=O)O)O2 (stereo not given) [TROLOX] | – | – | – | 0.39 | – | 99 | – | – | – | – | – | – | 94.3 | 29.8 | – | – | – | – | – | 93.5 | –
COP(=O)(OC)[Se]c1ccc(C)cc1 | 54.79 | 455.4 | 1.96 | 0.14 | 80.24 | 70.3 | 3.62 | 6.83 | 7.48 | 199.9 | 147.4 | 0.17 | 11.5 | 73 | 12.5 | 0.29 | 9.87 | 7.37 | 119 | 12.2 | Activity (Brain [17]): 70.1 U; Activity (Brain [34]): 62.7 U; Activity [26]: 29.9%; Activity (Brain [27]): 84.9 U; Activity [31]: 0.17
O=P(OCc1ccccc1)(OCc1ccccc1)[Se]c1ccccc1 | 83 | 580.5 | 1.52 | 0.16 | 98.59 | 61.7 | 5.04 | 3.94 | 6.39 | 263.8 | 155.3 | 0.23 | 3.85 | 59.5 | 3.06 | 1.02 | 3.72 | 17.54 | 138.1 | 2.19 | Activity [6]: 12.4%; Activity [26]: 1.86%; Activity [31]: 0.4
COc1ccc([Se]P(=O)(OC)OC)cc1 | 64.64 | 422.5 | 2.36 | 0.16 | 74.39 | 94 | 19.1 | 6.95 | 4.98 | 280.8 | 151 | 0.16 | 6.76 | 87.6 | 8.6 | 0.26 | 11.9 | 13.47 | 119.5 | 3.72 | Activity [6]: 19.8%; Activity (Brain [7]): 78.6%; Activity (Brain [17]): 67.2 U; Activity [26]: 6.91%; Activity (Brain [27]): 94.1 U; Activity [31]: 0.19; Activity (Brain [32]): 78.1%; Activity (Brain [33]): 58%
CCOP(=O)(OCC)[Te]c1ccccc1 | – | – | – | – | – | – | – | – | – | – | – | – | – | – | – | – | – | – | – | – | Drug metabolism [35]: Metabolite detected; remaining at 2 h [36]: 20%
